{
  "source": "ChEMBL document CHEMBL1123492",
  "about": "“Carboxyl-modified amino acids and peptides as protease inhibitors” (J Med Chem, 1986)",
  "key": {"[1]": {"target": "T1, Papain (Carica papaya, UniProt P00784)", "T1 sequence (P00784 whole entry)": "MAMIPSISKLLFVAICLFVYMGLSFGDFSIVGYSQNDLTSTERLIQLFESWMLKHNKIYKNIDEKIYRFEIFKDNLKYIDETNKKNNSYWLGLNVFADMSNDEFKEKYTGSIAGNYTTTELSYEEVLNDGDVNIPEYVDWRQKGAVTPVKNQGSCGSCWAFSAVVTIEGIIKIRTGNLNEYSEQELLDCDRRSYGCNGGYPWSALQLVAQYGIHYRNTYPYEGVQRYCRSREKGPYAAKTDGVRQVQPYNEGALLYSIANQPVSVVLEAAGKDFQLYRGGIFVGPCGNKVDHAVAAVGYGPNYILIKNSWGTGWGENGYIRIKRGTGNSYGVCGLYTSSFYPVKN", "experiment": "Compound was tested for Inhibition of Papain", "method_in_brief": "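Papain activated 45 min at 25 °C in 50 mM phosphate pH 6.2 with 1 mM EDTA and 0.25 mM cysteine, made fresh daily. N-Cbz-Gly p-nitrophenyl ester hydrolysis at 25 °C read at 340 nm (Δε 6000 M⁻¹ cm⁻¹), corrected for nonenzymic hydrolysis. Compounds in acetonitrile or DMF, final <2.5% v/v. Reversible Ki by Lineweaver–Burk; irreversible Ki and k2 by Kitz–Wilson.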"}, "[2]": {"target": "T2, Dipeptidyl peptidase 1 (Homo sapiens, UniProt P53634)", "T2 sequence (P53634 25-134 limits assumed)": "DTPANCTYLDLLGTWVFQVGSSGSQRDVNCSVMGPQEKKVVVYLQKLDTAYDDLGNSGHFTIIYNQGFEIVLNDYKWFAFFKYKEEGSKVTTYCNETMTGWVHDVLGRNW", "T2 sequence (P53634 231-394 limits assumed)": "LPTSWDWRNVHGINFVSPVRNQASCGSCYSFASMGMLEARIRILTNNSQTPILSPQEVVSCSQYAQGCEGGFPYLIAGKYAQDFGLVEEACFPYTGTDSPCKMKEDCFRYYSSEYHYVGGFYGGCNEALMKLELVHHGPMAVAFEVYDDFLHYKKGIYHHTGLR", "T2 sequence (P53634 395-463 limits assumed)": "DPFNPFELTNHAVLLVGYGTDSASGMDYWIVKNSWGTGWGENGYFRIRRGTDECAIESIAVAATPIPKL", "experiment": "Compound was tested for Inhibition of Dipeptidyl aminopeptidase 1", "method_in_brief": "(§1)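 Cathepsin C diluted 1:200 daily in ice-cold 50 mM citrate pH 5 with 10 mM cysteamine. Gly-Phe p-nitroanilide hydrolysis at 37 °C read at 405 nm (Δε 9900 M⁻¹ cm⁻¹), started by adding substrate to prewarmed enzyme/inhibitor. Irreversible inhibition: enzyme preincubated with varied inhibitor levels, aliquots diluted into substrate over time. k_app from ln(% activity) vs time; Ki and k2 from 1/k_app vs 1/[I].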"}, "[3]": {"experiment": "Compound was tested for Inhibition of leucine aminopeptidase-C"}, "[4]": {"experiment": "Compound was tested for Inhibition of Leucine aminopeptidase-M"}, "[5]": {"target": "Chymotrypsinogen A (Bos taurus, UniProt P00766)", "experiment": "Compound was tested for Inhibition of Chymotrypsinogen", "method_in_brief": "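Chymotrypsin hydrolysis of glutaryl-L-Phe p-nitroanilide followed photometrically. Km of substrate and Ki of reversible inhibitors from Lineweaver–Burk double-reciprocal plots, Ki from replots of Km(app)/Vmax vs [I]; slopes and intercepts by linear regression. Test compounds added in methanol (<5% of final volume).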"}, "[6]": {"target": "T2, Dipeptidyl peptidase 1", "experiment": "Compound was tested for Inhibition of dipeptidyl Dipeptidyl aminopeptidase 1", "method_in_brief": "as §1"}, "[7]": {"experiment": "Compound was tested for Inhibition of Leucine aminopeptidase-M; NI is No inhibition at 40 mM"}},
  "note": "Where a SMILES comes first, the peptide text is derived from it.",
  "data": [
    {"smiles": "CC(=O)NC(Cc1ccccc1)C(=O)NCC#N", "note": "(stereo not drawn)", "values": [
      {"measurement": "Ki", "setting": "[1]", "value": 0.0011, "unit": "mM"}
    ]},
    {"smiles": "CC(=O)NC(Cc1ccccc1)C(=O)NCC(=N)S", "note": "(stereo not drawn)", "values": [
      {"measurement": "Ki", "setting": "[1]", "value": 0.095, "unit": "mM"}
    ]},
    {"smiles": "N#CC(Cc1ccccc1)NC(=O)CN", "note": "(stereo not drawn)", "values": [
      {"measurement": "Ki", "setting": "[2]", "value": 0.0027, "unit": "mM"}
    ]},
    {"smiles": "CS(=O)(=O)/C=C/C(N)Cc1ccccc1", "note": "(stereo not drawn)", "values": [
      {"measurement": "Ki", "setting": "[3]", "value": 8.8, "unit": "mM"},
      {"measurement": "Ki", "setting": "[4]", "value": 3.7, "unit": "mM"}
    ]},
    {"smiles": "COC(=O)/C=C/C(Cc1ccccc1)NC(=O)CN", "note": "(stereo not drawn)", "values": [
      {"measurement": "Ki", "setting": "[2]", "value": 0.22, "unit": "mM"}
    ]},
    {"smiles": "COC(=O)/C=C/C(Cc1ccccc1)NC(C)=O", "note": "(stereo not drawn)", "values": [
      {"measurement": "Ki", "setting": "[5]", "value": 30.8, "unit": "mM"}
    ]},
    {"smiles": "NCC(=O)N[C@@H](Cc1ccccc1)C(N)=O", "note": "(H-Gly-Phe-NH2)", "values": [
      {"measurement": "Ki", "setting": "[6]", "value": 6.2, "unit": "mM"}
    ]},
    {"smiles": "NC(=O)C(N)Cc1ccccc1", "note": "(stereo not drawn)", "values": [
      {"measurement": "Ki", "setting": "[3]", "value": 14.1, "unit": "mM"},
      {"measurement": "Ki", "setting": "[4]", "value": 14.8, "unit": "mM"}
    ]},
    {"smiles": "COC(=O)CCCNC(=O)C(Cc1ccccc1)NC(C)=O", "note": "(stereo not drawn)", "values": [
      {"measurement": "Ki", "setting": "[1]", "value": 19.5, "unit": "mM"}
    ]},
    {"smiles": "COC(=O)/C=C/C(N)Cc1ccccc1", "note": "(stereo not drawn)", "values": [
      {"measurement": "Ki", "setting": "[3]", "value": 23.7, "unit": "mM"},
      {"measurement": "Ki", "setting": "[4]", "value": 61, "unit": "mM"}
    ]},
    {"smiles": "N#CC(N)Cc1ccccc1", "note": "(stereo not drawn)", "values": [
      {"measurement": "Ki", "setting": "[3]", "value": 26.4, "unit": "mM"},
      {"measurement": "Ki", "setting": "[4]", "value": 67, "unit": "mM"}
    ]},
    {"smiles": "CC(=O)NC(C#N)Cc1ccccc1", "note": "(stereo not drawn)", "values": [
      {"measurement": "Ki", "setting": "[5]", "value": 5.3, "unit": "mM"}
    ]},
    {"smiles": "CC(=O)N[C@@H](Cc1ccccc1)C(=O)NCC(N)=O", "note": "(Ac-Phe-Gly-NH2)", "values": [
      {"measurement": "Ki", "setting": "[1]", "value": 4.7, "unit": "mM"}
    ]},
    {"smiles": "CC(=O)NC(Cc1ccccc1)C(N)=S", "note": "(stereo not drawn)", "values": [
      {"measurement": "Ki", "setting": "[5]", "value": 23, "unit": "mM"}
    ]},
    {"smiles": "CC(=O)NC(Cc1ccccc1)C(N)=O", "note": "(stereo not drawn)", "values": [
      {"measurement": "Ki", "setting": "[5]", "value": 13.9, "unit": "mM"}
    ]},
    {"smiles": "C=CCNC(=O)C(Cc1ccccc1)NC(C)=O", "note": "(stereo not drawn)", "values": [
      {"measurement": "Ki", "setting": "[1]", "value": 9.2, "unit": "mM"}
    ]},
    {"smiles": "CS(=O)(=O)/C=C/C(Cc1ccccc1)NC(=O)CN", "note": "(stereo not drawn)", "values": [
      {"measurement": "Ki", "setting": "[2]", "value": 0.18, "unit": "mM"}
    ]},
    {"smiles": "CC(=O)NC(/C=C/S(C)(=O)=O)Cc1ccccc1", "note": "(stereo not drawn)", "values": [
      {"measurement": "Ki", "setting": "[5]", "value": 29.4, "unit": "mM"}
    ]},
    {"smiles": "N=C(S)C(N)Cc1ccccc1", "note": "(stereo not drawn)", "values": [
      {"measurement": "Ki", "setting": "[7]", "value": "No inhibition"}
    ]}
  ]
}
